Measurements reported in ChEMBL document CHEMBL2417366, “Synthesis of novel isothiazolopyridines and their in vitro evaluation against Mycobacterium and Propionibacterium acnes” (Bioorg Med Chem, 2013).
≈ marks a conversion by molar mass, not a printed value. Calls of active or inactive are those of the source. The calls are words filed in the database; no cut-off is given here.

Columns and labels:
[1] = test system: Mycolicibacterium fortuitum; assay: Antibacterial activity against Mycobacterium fortuitum PCM 672 assessed as growth inhibition up to 250 ug/mL after 48 hrs by microplate Alamar blue assay; format: functional, organism-based
In short: (§1)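 M. fortuitum PCM 672 pre-grown in liquid 79 medium at 37°C for 24 h under aerobic conditions, then diluted to about 2 x 10^5 cfu/mL. Compounds were DMSO stocks (1 mg/mL) diluted in medium, tested at 0.97-250 µg/mL. Incubated at 37°C for 48 h, then Alamar Blue plus 20% Tween 80 added for 2 h more. Read by fluorescence. MIC was the lowest concentration preventing the blue-to-pink change (≥90% growth inhibition). Run two or three times; means and standard error reported.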

[2] = test system: Cutibacterium acnes; assay: Antibacterial activity against Propionibacterium acnes PCM 2400 assessed as growth inhibition up to 250 ug/mL after 48 hrs by microplate Alamar blue assay; format: functional, organism-based
[3] = test system: Mycolicibacterium fortuitum; assay: Antibacterial activity against Mycobacterium fortuitum PCM 672 assessed as growth inhibition after 48 hrs by microplate Alamar blue assay; format: functional; conditions: PCM 672, 48 h; in short: as §1
[4] = test system: Mycobacterium tuberculosis; assay: Antibacterial activity against Mycobacterium tuberculosis H37Rv assessed as growth inhibition up to 250 ug/mL by BACTEC 460 radiometric assay; format: functional, organism-based
[5] = test system: Mycobacterium tuberculosis; assay: Antibacterial activity against Mycobacterium tuberculosis H37Rv assessed as growth inhibition at 6.25 ug/mL by BACTEC 460 radiometric assay relative to control; format: functional; conditions: read-out: GI
In short: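 M. tuberculosis H37Rv grown in BACTEC 12B medium and tested once at 6.25 μg/mL in a primary screen. Growth was read radiometrically on the BACTEC 460 system and reported as % inhibition.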

[6] = test system: Mycolicibacterium fortuitum; assay: Bacteriostatic activity against Mycobacterium fortuitum PCM 672 at 0.97 to 250 ug/mL after 48 hrs by microplate Alamar blue assay relative to control; format: functional; in short: as §1
[7] = Selectivity index, ratio of IC50 for African green monkey Vero cells to MIC99 for Mycobacterium tuberculosis H37Rv; format: functional
In short: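 Cytotoxicity was measured in VERO cells by serial dilution starting at 10× MIC where solubility in culture medium allowed, giving an IC50. SI = VERO IC50 ÷ MIC (99% inhibition) against M. tuberculosis H37Rv from the BACTEC 460 radiometric assay.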

[8] = test system: Vero; assay: Cytotoxicity against African green monkey Vero cells; format: cell-based; conditions: Chlorocebus sabaeus
In short: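 VERO cells were exposed to serially diluted compound, starting at 10 x MIC where solubility in culture medium allowed. IC50 was determined, and the selectivity index was taken as VERO IC50 divided by the M. tuberculosis H37Rv MIC.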

[9] = test system: Mycobacterium tuberculosis; assay: Antibacterial activity against Mycobacterium tuberculosis H37Rv assessed as growth inhibition by BACTEC 460 radiometric assay; format: functional
In short: (§2)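 Serial dilutions started at 6.25 μg/mL against H37Rv in BACTEC 12B medium, read on the BACTEC 460 radiometric system. MIC was taken as the lowest concentration inhibiting 99% of the inoculum.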

[10] = test system: Cutibacterium acnes; assay: Induction of Propionibacterium acnes PCM 2400 replication at 3.9 to 15.6 ug/mL after 48 hrs by microplate Alamar blue assay relative to control; format: organism-based
[11] = test system: Cutibacterium acnes; assay: Induction of Propionibacterium acnes PCM 2400 replication at 0.97 to 250 ug/mL after 48 hrs by microplate Alamar blue assay relative to control; format: organism-based
[12] = test system: Mycolicibacterium fortuitum; assay: Induction of Mycobacterium fortuitum PCM 672 replication at 15.6 to 31.25 ug/mL after 48 hrs by microplate Alamar blue assay relative to control; format: organism-based; in short: as §1
[13] = test system: Cutibacterium acnes; assay: Antibacterial activity against Propionibacterium acnes PCM 2400 assessed as growth inhibition after 48 hrs by microplate Alamar blue assay; format: functional; conditions: PCM 2400, 48 h
[14] = test system: Mycobacterium tuberculosis; assay: Antibacterial activity against Mycobacterium tuberculosis H37Rv assessed as growth inhibition; format: functional; conditions: for MIC: Mycobacterium tuberculosis, H37Rv; in short: as §2
[15] = test system: Mycobacterium avium; assay: Antibacterial activity against Mycobacterium avium assessed as growth inhibition at 2 ug/mL relative to control; format: functional; conditions: read-out: GI
[16] = test system: Mycobacterium tuberculosis; assay: Antibacterial activity against Mycobacterium tuberculosis H37Rv assessed as growth inhibition at 0.125 ug/mL by BACTEC 460 radiometric assay relative to control; format: functional; conditions: read-out: GI
[17] = test system: Mycobacterium tuberculosis; assay: Antibacterial activity against Mycobacterium tuberculosis assessed as growth inhibition; format: functional
[18] = test system: Mycobacterium avium; assay: Antibacterial activity against Mycobacterium avium assessed as growth inhibition; format: functional
[19] = test system: Cutibacterium acnes; assay: Bacteriostatic activity against Propionibacterium acnes PCM 2400 at 0.97 to 250 ug/mL after 48 hrs by microplate Alamar blue assay relative to control; format: functional
[20] = test system: Mycobacterium avium; assay: Antibacterial activity against Mycobacterium avium assessed as growth inhibition at 12.5 ug/mL relative to control; format: functional, organism-based
[21] = test system: Mycolicibacterium fortuitum; assay: Induction of Mycobacterium fortuitum PCM 672 replication at 0.97 to 250 ug/mL after 48 hrs by microplate Alamar blue assay relative to control; format: organism-based; in short: as §1
[22] = test system: Cutibacterium acnes; assay: Induction of Propionibacterium acnes PCM 2400 replication at 15.6 ug/mL after 48 hrs by microplate Alamar blue assay relative to control; format: organism-based

CCCCNC(=O)OCCn1sc2nc(C)cc(C)c2c1=O
growth inhibition (GI) [1]: inactive | growth inhibition (GI) [2]: inactive | MIC50 [3]: 125 µg/mL (≈ 386 µM) | growth inhibition (GI) [4]: inactive

Cc1cc(C)c2c(=O)n(CCOC(=O)Nc3ccccc3)sc2n1
growth inhibition (GI) [1]: inactive | growth inhibition (GI) [2]: inactive | inhibition of growth at 6.25 µg/mL [5]: 12% | inhibition (INH) [6]: 42%

Cc1cc(C)c2c(=O)n(CC(O)CN3CCC(Cc4ccccc4)CC3)sc2n1 (stereo not drawn)
Selectivity Index [7]: 0.25 | IC50 [8]: 1.6 µg/mL (≈ 3.89 µM) | inhibition of growth at 6.25 µg/mL [5]: 100% | MIC99 [9]: 6.25 µg/mL (≈ 15.2 µM)

CCCCNC(=O)OCCOc1nsc2nc(C)cc(C)c12
growth inhibition (GI) [1]: inactive | Activity [10]: > 50% | MIC50 [3]: 125 µg/mL (≈ 386 µM) | growth inhibition (GI) [4]: inactive

COc1ccc(CN(Cn2sc3nc(C)cc(C)c3c2=O)Cn2sc3nc(C)cc(C)c3c2=O)cc1
Activity [11]: 10% | growth inhibition (GI) [4]: inactive

Cc1cc(C)c2c(=O)n(CCOC(=O)NC(C)(C)C)sc2n1
Activity [12]: 10% | growth inhibition (GI) [4]: inactive | MIC90 [13]: 3.2 µg/mL (≈ 9.89 µM)

COc1ccc(CN(Cn2sc3nc(C)cc(C)c3c2=O)Cn2sc3nc(C)cc(C)c3c2=O)cc1OC
growth inhibition (GI) [1]: inactive | inhibition of growth at 6.25 µg/mL [5]: 8% | Activity [11]: 10% | inhibition (INH) [6]: 21%

CC[C@H]1OC(=O)[C@H](C)[C@@H](O[C@H]2C[C@@](C)(OC)[C@@H](O)[C@H](C)O2)[C@H](C)[C@@H](O[C@@H]2O[C@H](C)C[C@H](N(C)C)[C@H]2O)[C@](C)(O)C[C@@H](C)C(=O)[C@H](C)[C@@H](O)[C@]1(C)O [ERYTHROMYCIN]
MIC50 [13]: < 1 µg/mL | MIC90 [13]: < 1 µg/mL

Cc1cc(C)c2c(=O)n(CO)sc2n1
growth inhibition (GI) [14]: 65% | MIC [14]: 12.5 µg/mL (≈ 59.5 µM)

CCNC(=O)OCCn1sc2nc(C)cc(C)c2c1=O
growth inhibition (GI) [2]: inactive | inhibition of growth at 6.25 µg/mL [5]: 17% | MIC50 [13]: 6.9 µg/mL (≈ 23.4 µM)

Cc1cc(C)c2c(=O)n(CN(Cc3ccc(Cl)cc3)Cn3sc4nc(C)cc(C)c4c3=O)sc2n1
growth inhibition (GI) [2]: inactive | growth inhibition (GI) [4]: inactive

Cc1cc(C)c2c(OCCOC(=O)NC(C)(C)C)nsc2n1
inhibition of growth at 6.25 µg/mL [5]: 16%

CC[C@H]1OC(=O)[C@H](C)[C@@H](O[C@H]2C[C@@](C)(OC)[C@@H](O)[C@H](C)O2)[C@H](C)[C@@H](O[C@@H]2O[C@H](C)C[C@H](N(C)C)[C@H]2O)[C@](C)(OC)C[C@@H](C)C(=O)[C@H](C)[C@@H](O)[C@]1(C)O [CLARITHROMYCIN]
inhibition of growth at 2 µg/mL [15]: 98%

Cc1cc(C)c2c(=O)n(CCOCCOc3ccccc3)sc2n1
Selectivity Index [7]: 0.68 | IC50 [8]: 4.1 µg/mL (≈ 11.9 µM) | inhibition of growth at 6.25 µg/mL [5]: 100% | MIC99 [9]: 6.25 µg/mL (≈ 18.1 µM)

CO[C@H]1/C=C/O[C@@]2(C)Oc3c(C)c(O)c4c(O)c(c(/C=N/N5CCN(C)CC5)c(O)c4c3C2=O)NC(=O)/C(C)=C\C=C\[C@H](C)[C@H](O)[C@@H](C)[C@@H](O)[C@@H](C)[C@H](OC(C)=O)[C@@H]1C [RIFAMPIN]
IC50 [8]: 58 µg/mL (≈ 70.5 µM) | inhibition of growth at 0.125 µg/mL [16]: 98% | MIC99 [9]: 0.125 µg/mL (≈ 0.152 µM)

O=c1c2ccccc2sn1CO
growth inhibition (GI) [14]: 100% | MIC [14]: 12.5 µg/mL (≈ 69 µM)

Cc1cc(C)c2c(OCCOC(=O)Nc3ccccc3)nsc2n1
growth inhibition (GI) [1]: inactive | growth inhibition (GI) [2]: inactive | growth inhibition (GI) [4]: inactive

Cc1cc(C)c2c(=O)n(CN3CCN(c4ccc([N+](=O)[O-])cc4)CC3)sc2n1
growth inhibition (GI) [1]: inactive | growth inhibition (GI) [2]: inactive | MIC50 [3]: 197 µg/mL (≈ 493 µM) | MIC [17]: < 1 µg/mL | MIC [18]: < 1 µg/mL

Cc1cc(C)c2c(=O)n(CCN3CCN(c4ccc([N+](=O)[O-])cc4)CC3)sc2n1
growth inhibition (GI) [1]: inactive | MIC [17]: < 1 µg/mL | inhibition (INH) [6]: 40% | MIC [18]: < 1 µg/mL | MIC50 [13]: < 1 µg/mL | MIC90 [13]: < 1 µg/mL

Cc1cc(C)c2c(=O)n(CN(Cc3ccccn3)Cn3sc4nc(C)cc(C)c4c3=O)sc2n1
growth inhibition (GI) [2]: inactive | inhibition of growth at 6.25 µg/mL [5]: 4% | inhibition (INH) [19]: 36%

Cc1cc(C)c2c(=O)n(CCCN3CCN(c4cccc(Cl)c4)CC3)sc2n1
Selectivity Index [7]: 0.53 | IC50 [8]: 3.3 µg/mL (≈ 7.91 µM) | inhibition of growth at 6.25 µg/mL [5]: 100% | growth inhibition (GI) [20]: inactive | MIC99 [9]: 6.25 µg/mL (≈ 15 µM)

Cc1cc(C)c2c(=O)n(CN(Cc3ccccc3Cl)Cn3sc4nc(C)cc(C)c4c3=O)sc2n1
growth inhibition (GI) [2]: inactive | growth inhibition (GI) [4]: inactive

CCNC(=O)OCCOc1nsc2nc(C)cc(C)c12
growth inhibition (GI) [2]: inactive | Activity [21]: 10% | inhibition of growth at 6.25 µg/mL [5]: 6% | MIC50 [13]: 184 µg/mL (≈ 623 µM)

Cc1cc(C)c2c(OCCOCCOc3ccccc3)nsc2n1
growth inhibition (GI) [2]: inactive | growth inhibition (GI) [4]: inactive

Cc1cc(C)c2c(=O)n(CC(=O)N3CCN(C)CC3)sc2n1
Selectivity Index [7]: 1.12 | IC50 [8]: 7 µg/mL (≈ 21.8 µM) | inhibition of growth at 6.25 µg/mL [5]: 100% | MIC99 [9]: 6.25 µg/mL (≈ 19.5 µM)

NNC(=O)c1ccncc1 [ISONIAZID]
MIC50 [3]: 0.322 µg/mL (≈ 2.35 µM) | MIC90 [3]: > 250 µg/mL

Cc1cc(C)c2c(=O)n(CN(Cc3ccccc3)Cn3sc4nc(C)cc(C)c4c3=O)sc2n1
Activity [22]: 10% | inhibition of growth at 6.25 µg/mL [5]: 6%

Cc1cc(C)c2c(=O)n(CC(O)CN3CCN(c4cccc(C(F)(F)F)c4)CC3)sc2n1 (stereo not drawn)
Selectivity Index [7]: 2.69 | IC50 [8]: 4.2 µg/mL (≈ 9 µM) | inhibition of growth at 6.25 µg/mL [5]: 100% | growth inhibition (GI) [20]: inactive | MIC99 [9]: 1.56 µg/mL (≈ 3.34 µM)

COc1ccccc1CN(Cn1sc2nc(C)cc(C)c2c1=O)Cn1sc2nc(C)cc(C)c2c1=O
growth inhibition (GI) [2]: inactive | MIC50 [3]: < 1 µg/mL | MIC90 [3]: < 1 µg/mL | growth inhibition (GI) [4]: inactive | MIC50 [13]: 38 µg/mL (≈ 72.8 µM)
